Test results: ChEMBL document CHEMBL1145041, “Synthesis and structure-activity relationships of cis-tetrahydrophthalazinone/pyridazinone hybrids: a novel series of potent dual PDE3/PDE4 inhibitory agents” (J Med Chem, 2003)

Columns and labels:
Phosphodiesterase 4 = Phosphodiesterase 4 (Homo sapiens, UniProt P27815+Q08499+Q07343+Q08493); assay: inhibition of cAMP-specific phosphodiesterase 4 (PDE4) was determined in cytosol from human neutrophils; type: protein assay
Method in brief: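 Enzyme source: cytosol of human neutrophils. Values as pIC50 (−log IC50), mean of two independent determinations each run in triplicate.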

Mus musculus [1] = assay: Inhibition of arachidonic acid (AA)-induced mouse ear edema after pretreatment with compound (1 h before AA) at a drug concentration of 30 umol/kg po.; type: functional
Method in brief: (§1)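 Mice dosed orally at 30 µmol/kg, 1 h before arachidonic acid applied to ear; edema read 1 h after AA (2 h post-dose). Percent inhibition of edema formation calculated versus provoked untreated controls; maximal attainable inhibition in model 80%.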

Phosphodiesterase 3 = Phosphodiesterase 3 (Homo sapiens, UniProt Q14432+Q13370); assay: Inhibition of dual cGMP-inhibited phosphodiesterase 3 (PDE3) was determined in homogenates from human platelets.
Method in brief: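 Enzyme source: homogenates of human platelets. Values as pIC50 (−log IC50), mean of two independent determinations each run in triplicate.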

Mus musculus [2] = assay: In vivo inhibition of arachidonic acid induced mouse ear edema 1 hr after pretreatment with 30 umol/kg peroral dose; type: functional; details: po; method in brief: as §1

SMILES | Log IC50 (Phosphodiesterase 4) | inhibition in vivo at 30 µmol/kg (Mus musculus [1]) [%] | Log IC50 (Phosphodiesterase 3) | inhibition in vivo at 30 µmol/kg (Mus musculus [2]) [%]
COc1ccc(C2=NN(c3ccc(-c4ccc(O)nn4)cc3)C(=O)C3CC=CCC23)cc1OC (stereo not drawn) | -8.1 | 8 | -5.4 | 
COc1ccc(C2=NN(c3ccccc3)C(=O)C3CC=CCC23)cc1Cl (stereo not drawn) | -7.1 |  | < -5 | 
CCOc1ccc(C2=NN(c3ccccc3)C(=O)C3CC=CCC23)cc1OCC (stereo not drawn) | -7.7 |  | < -5 | 
COc1ccc(C2=NN(CCCCOc3ccc(C4=NNC(=O)CC4C)cc3)C(=O)C3CC=CCC23)cc1Cl (stereo not drawn) | -7.8 | 47 | -7.5 | 
CCOc1ccc(C2=NN(CCCCOc3ccc(C4=NNC(=O)CC4C)cc3)C(=O)C3CC=CCC23)cc1OCC (stereo not drawn) | -8.6 | 46 | -6.7 | 
COc1ccc(C2=NN(CC(=O)Nc3ccc(C4=NNC(=O)CC4C)cc3)C(=O)C3CC=CCC23)cc1OC (stereo not drawn) | -8.4 | 13 | -6.7 | 
COc1ccc(C2=NN(c3ccccc3)C(=O)C3CC=CCC23)cc1OC (stereo not drawn) | -7.9 |  | < -5 | 13
COc1ccc([C@]2(C#N)CC[C@@H](C(=O)O)CC2)cc1OC1CCCC1 [CILOMILAST] |  | 33 | < -5 | 
CC1(C)C(=O)Nc2ccc(-c3ccc(O)nn3)cc21 |  |  | -6.9 | 
CC1CC(=O)NN=C1c1ccc2c(c1)C(C)(C)C(=O)N2 (stereo not drawn) |  |  | -7.9 | 
CC1CC(=O)NN=C1c1ccc(-n2cnc3c2CCCC3)cc1 (stereo not drawn) [TETRAHYDROBENXIMIDAZOLE] |  |  | -6.3 | 
COc1ccc(C2=NN(c3ccccc3)C(=O)C3CC=CCC23)cc1OC1CCCC1 (stereo not drawn) | -7.8 |  | < -5 | 
COc1ccc(C2=NN(CCCCC(=O)Nc3ccc(C4=NNC(=O)CC4C)cc3)C(=O)C3CC=CCC23)cc1OC (stereo not drawn) | -8.2 | 26 | -7 | 
CCOc1ccc(C2=NN(c3ccc(C4=NNC(=O)CC4C)cc3)C(=O)C3CC=CCC23)cc1OCC (stereo not drawn) | -8.1 | 42 | -6.6 | 
COc1ccc(C2=NN(CC(=O)Nc3cccc(C4=NNC(=O)CC4C)c3)C(=O)C3CC=CCC23)cc1OC (stereo not drawn) | -8.4 |  | -5.8 | 
COc1ccc(C2=NN(CCCCOc3ccc(C4=NNC(=O)CC4C)cc3)C(=O)C3CC=CCC23)cc1OC (stereo not drawn) | -8.7 | 32 | -7.1 | 
COc1cc(-c2ccc(=O)[nH]n2)ccc1OC(F)F [ZARDAVERINE] |  | 22 |  | 
COc1ccc(C2=NN(CC(=O)Nc3ccc(-c4ccc(O)nn4)cc3)C(=O)C3CC=CCC23)cc1OC (stereo not drawn) | -8.1 | 31 | -5.9 | 
COc1ccc(C2=NN(c3ccc(C4=NNC(=O)CC4C)cc3)C(=O)C3CC=CCC23)cc1Cl (stereo not drawn) | -7 | 35 | -7.1 | 
COc1ccc(C2=NN(c3ccc(C4=NNC(=O)CC4C)cc3)C(=O)C3CC=CCC23)cc1OC1CCCC1 (stereo not drawn) | -7.8 | 18 | -6.3 | 
COc1ccc(C2=NN(c3ccc(C4=NNC(=O)CC4C)cc3)C(=O)C3CC=CCC23)cc1OC (stereo not drawn) | -8.4 | 34 | -6.7 | 
COc1ccc(C2=NN(CCCCC(=O)Nc3ccc(-c4ccc(O)nn4)cc3)C(=O)C3CC=CCC23)cc1OC (stereo not drawn) | -8.2 | 27 | -6.1 | 
